Reference: ChEMBL document CHEMBL1124865, “Synthesis and biological evaluation of a series of parenteral 3'-quaternary ammonium cephalosporins” (J Med Chem, 1990)
≈ marks a conversion by molar mass, not a printed value.

Experiments:
Format in all cases: functional
Pseudomonas aeruginosa [1] = assay: Antibacterial activity against Pseudomonas aeruginosa PS18; conditions: Pseudomonas aeruginosa; read-out: MIC
Streptococcus pneumoniae = assay: Antibacterial activity against Streptococcus pneumoniae; conditions: Streptococcus pneumoniae; read-out: MIC
Escherichia coli [2] = assay: Antibacterial activity against Escherichia coli EC14; conditions: Escherichia coli; read-out: MIC
Pseudomonas aeruginosa [3] = assay: Antibacterial activity against Pseudomonas aeruginosa X528; conditions: Pseudomonas aeruginosa; read-out: MIC
Staphylococcus aureus [4] = assay: Antibacterial activity against penicillin G susceptible Staphylococcus aureus; conditions: Staphylococcus aureus; read-out: MIC
Klebsiella pneumoniae [5] = assay: Antibacterial activity against Klebsiella pneumoniae X26; conditions: Klebsiella pneumoniae; read-out: MIC
Streptococcus pyogenes = assay: Antibacterial activity against Streptococcus pyogenes; conditions: Streptococcus pyogenes; read-out: MIC
Enterobacter cloacae [6] = assay: Antibacterial activity against Enterobacter cloacae 265A; conditions: Enterobacter cloacae; read-out: MIC
Enterococcus faecium = assay: Antibacterial activity against Enterococcus faecium; conditions: Enterococcus faecium; read-out: MIC
Escherichia coli [7] = assay: Antibacterial activity against Escherichia coli TEM; conditions: Escherichia coli; read-out: MIC
Cavia porcellus = species on record: Cavia porcellus; assay: In vitro relative anticholinergic potential in isolated guinea pig trachea
How it was run: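 Guinea pig trachea in Krebs' solution at 37.5 °C, 95% O2/5% CO2, pH 7.4, 2 g resting tension. Cumulative carbachol log dose-response curve (3-fold steps) run before and 30 min after adding antagonist at 1 mM. […] Tukey test on log2 dose ratios.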

Klebsiella pneumoniae [8] = assay: microbe, parasite or virus in culture; conditions: Klebsiella pneumoniae; read-out: MIC
Staphylococcus aureus [9] = assay: In vivo efficacy against Staphylococcus aureus infected mice treated at 1 hr and 5 hr post infection
Klebsiella pneumoniae [10] = assay: In vitro relative hydrolysis rate against Klebsiella IV
How it was run: (§1)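 Spectrophotometric hydrolysis at 265 nm, substrate exposed to partially purified cell-free β-lactamase preparations; rate expressed as percentage of the cephaloridine rate.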

Enterobacter cloacae [11] = assay: In vitro relative hydrolysis rate against Enterobacter Ia; how it was run: as §1
Pseudomonas aeruginosa [12] = assay: In vitro relative hydrolysis rate against Pseudomonas Id; how it was run: as §1
Staphylococcus aureus [13] = assay: In vitro relative hydrolysis rate against Staphylococcus aureus; how it was run: as §1
Escherichia coli [14] = assay: In vitro relative hydrolysis rate against Escherichia coli IIIa; how it was run: as §1
Serratia marcescens = assay: Antibacterial activity against Serratia marcescens SE3; conditions: Serratia marcescens; read-out: MIC
Escherichia coli [15] = assay: In vivo efficacy against Escherichia coli infected mice treated at 1 hr and 5 hr post infection; conditions: Escherichia coli; read-out: ED50
Enterobacter cloacae [16] = assay: Antibacterial activity against Enterobacter cloacae EB5; conditions: Enterobacter cloacae; read-out: MIC
Pseudomonas aeruginosa [17] = assay: In vivo efficacy against Pseudomonas aeruginosa infected mice treated at 1 hr and 5 hr post infection; conditions: Pseudomonas aeruginosa; read-out: ED50
Staphylococcus aureus [18] = assay: In vivo efficacy against Staphylococcus aureus infections in mice; conditions: Staphylococcus aureus; read-out: MIC
Pseudomonas aeruginosa [19] = assay: In vivo efficacy against Pseudomonas aeruginosa infections in mice; conditions: Pseudomonas aeruginosa; read-out: MIC
Staphylococcus aureus [20] = assay: Antibacterial activity against penicillin G resistance Staphylococcus aureus; conditions: Staphylococcus aureus; read-out: MIC
Escherichia coli [21] = assay: In vivo efficacy against Escherichia coli infections in mice; conditions: Escherichia coli; read-out: MIC
[22] = Staphylococcus aureus, read-out: ED50

Row | SMILES | MIC (Pseudomonas aeruginosa [1]) [µg/mL] | MIC (Streptococcus pneumoniae) [µg/mL] | MIC (Escherichia coli [2]) [µg/mL] | MIC (Pseudomonas aeruginosa [3]) [µg/mL] | MIC (Staphylococcus aureus [4]) [µg/mL] | MIC (Klebsiella pneumoniae [5]) [µg/mL] | MIC (Streptococcus pyogenes) [µg/mL] | MIC (Enterobacter cloacae [6]) [µg/mL] | MIC (Enterococcus faecium) [µg/mL] | MIC (Escherichia coli [7]) [µg/mL] | MIC (Klebsiella pneumoniae [8]) [µg/mL] | ED50 (Staphylococcus aureus [9]; [22]) [mg/kg] | MIC (Serratia marcescens) [µg/mL] | ED50 (Escherichia coli [15]) [mg/kg] | MIC (Enterobacter cloacae [16]) [µg/mL] | ED50 (Pseudomonas aeruginosa [17]) [mg/kg] | MIC (Staphylococcus aureus [18]) [µg/mL] | MIC (Pseudomonas aeruginosa [19]) [µg/mL] | MIC (Staphylococcus aureus [20]) [µg/mL] | MIC (Escherichia coli [21]) [µg/mL] | other results
1 | CO/N=C(\C(=O)N[C@@H]1C(=O)N2C(C(=O)[O-])=C(C[n+]3ccc4c(c3)nc(C)n4C)CS[C@H]12)c1csc(N)n1 | 8 (≈ 14.7 µM) | 0.008 (≈ 0.0147 µM) | 0.008 (≈ 0.0147 µM) | 4 (≈ 7.37 µM) | 2 (≈ 3.69 µM) | 0.008 (≈ 0.0147 µM) | 0.008 (≈ 0.0147 µM) | 4 (≈ 7.37 µM) | 128 (≈ 236 µM) | 0.008 (≈ 0.0147 µM) | 2 (≈ 3.69 µM) | – | – | – | – | – | – | – | – | – | RAP (Cavia porcellus): 1
2 | CO/N=C(\C(=O)N[C@@H]1C(=O)N2C(C(=O)[O-])=C(C[n+]3ccc(CC(=O)NO)cc3)CS[C@H]12)c1csc(N)n1 (stereo in doubt; 11) | – | – | – | – | – | – | – | – | – | – | – | – | – | – | – | – | – | – | – | – | ED50 (Staphylococcus aureus [9]): 4 mg/kg; Hydrolysis rate (Klebsiella pneumoniae [10]): 10.4; Hydrolysis rate (Enterobacter cloacae [11]): 0.4; Hydrolysis rate (Pseudomonas aeruginosa [12]): 0.1; Hydrolysis rate (Staphylococcus aureus [13]): 3.4; Hydrolysis rate (Escherichia coli [14]): 0.5
3 | CO/N=C(\C(=O)N[C@@H]1C(=O)N2C(C(=O)[O-])=C(C[n+]3cccc4ccsc43)CS[C@H]12)c1csc(N)n1 | 8 (≈ 15.1 µM) | 0.03 (≈ 0.0565 µM) | 0.03 (≈ 0.0565 µM) | 4 (≈ 7.54 µM) | 1 (≈ 1.88 µM) | 0.03 (≈ 0.0565 µM) | 0.03 (≈ 0.0565 µM) | 4 (≈ 7.54 µM) | 128 (≈ 241 µM) | 0.06 (≈ 0.113 µM) | 4 (≈ 7.54 µM) | 0.8 | 0.06 (≈ 0.113 µM) | 0.05 | 0.125 (≈ 0.236 µM) | 13.5 | 1 (≈ 1.88 µM) | 4 (≈ 7.54 µM) | 2 (≈ 3.77 µM) | 0.015 (≈ 0.0283 µM) | Hydrolysis rate (Klebsiella pneumoniae [10]): 1.5; Hydrolysis rate (Enterobacter cloacae [11]): 0.1; Hydrolysis rate (Pseudomonas aeruginosa [12]): 0; Hydrolysis rate (Staphylococcus aureus [13]): 9.6; Hydrolysis rate (Escherichia coli [14]): 0.5
4 | CO/N=C(\C(=O)N[C@@H]1C(=O)N2C(C(=O)[O-])=C(C[n+]3cccc4c(N)cccc43)CS[C@H]12)c1csc(N)n1 | 2 (≈ 3.71 µM) | 0.015 (≈ 0.0278 µM) | 0.015 (≈ 0.0278 µM) | 2 (≈ 3.71 µM) | 1 (≈ 1.85 µM) | 0.015 (≈ 0.0278 µM) | < 0.008 | 8 (≈ 14.8 µM) | 128 (≈ 237 µM) | 0.015 (≈ 0.0278 µM) | 2 (≈ 3.71 µM) | 0.2 | 0.06 (≈ 0.111 µM) | < 0.03 | 0.06 (≈ 0.111 µM) | 6 | 0.5 (≈ 0.927 µM) | 2 (≈ 3.71 µM) | 2 (≈ 3.71 µM) | 0.03 (≈ 0.0556 µM) | Hydrolysis rate (Klebsiella pneumoniae [10]): 6.8; Hydrolysis rate (Enterobacter cloacae [11]): 1.1; Hydrolysis rate (Pseudomonas aeruginosa [12]): 0.6; Hydrolysis rate (Staphylococcus aureus [13]): 0.2; Hydrolysis rate (Escherichia coli [14]): 0.7
5 | CO/N=C(\C(=O)N[C@@H]1C(=O)N2C(C(=O)[O-])=C(C[n+]3ccc4nc(C)n(C)c4c3)CS[C@H]12)c1csc(N)n1 | 8 (≈ 14.7 µM) | 0.015 (≈ 0.0276 µM) | 0.015 (≈ 0.0276 µM) | 2 (≈ 3.69 µM) | 2 (≈ 3.69 µM) | 0.015 (≈ 0.0276 µM) | 0.015 (≈ 0.0276 µM) | 4 (≈ 7.37 µM) | 128 (≈ 236 µM) | 0.015 (≈ 0.0276 µM) | 2 (≈ 3.69 µM) | – | – | – | – | – | – | – | – | – | RAP (Cavia porcellus): 2
6 | CO/N=C(\C(=O)N[C@@H]1C(=O)N2C(C(=O)[O-])=C(C[n+]3ccc4c(c3)ncn4C)CS[C@H]12)c1csc(N)n1 | 4 (≈ 7.57 µM) | 0.008 (≈ 0.0151 µM) | 0.015 (≈ 0.0284 µM) | 1 (≈ 1.89 µM) | 2 (≈ 3.78 µM) | 0.015 (≈ 0.0284 µM) | 0.015 (≈ 0.0284 µM) | 8 (≈ 15.1 µM) | 128 (≈ 242 µM) | 0.015 (≈ 0.0284 µM) | 8 (≈ 15.1 µM) | – | – | – | – | – | – | – | 16 (≈ 30.3 µM) | – | RAP (Cavia porcellus): 1
7 | CCC(CC)c1cc[n+](CC2=C(C(=O)[O-])N3C(=O)[C@@H](NC(=O)/C(=N\OC)c4csc(N)n4)[C@H]3SC2)cc1 | 64 (≈ 118 µM) | 0.015 (≈ 0.0275 µM) | 0.125 (≈ 0.23 µM) | 16 (≈ 29.4 µM) | 2 (≈ 3.67 µM) | 0.03 (≈ 0.0551 µM) | < 0.008 | 16 (≈ 29.4 µM) | > 128 | 0.06 (≈ 0.11 µM) | 8 (≈ 14.7 µM) | 2.5 | 0.5 (≈ 0.918 µM) | 0.5 | 0.5 (≈ 0.918 µM) | 11 | 4 (≈ 7.34 µM) | 64 (≈ 118 µM) | 4 (≈ 7.34 µM) | 0.125 (≈ 0.23 µM) | –
8 | CO/N=C(\C(=O)N[C@@H]1C(=O)N2C(C(=O)[O-])=C(C[n+]3cccc(S(=O)(=O)O)c3)CS[C@H]12)c1csc(N)n1 | 32 (≈ 57.7 µM) | 0.06 (≈ 0.108 µM) | 0.06 (≈ 0.108 µM) | 8 (≈ 14.4 µM) | 4 (≈ 7.21 µM) | 0.125 (≈ 0.225 µM) | 0.06 (≈ 0.108 µM) | > 128 | > 128 | 0.5 (≈ 0.902 µM) | 64 (≈ 115 µM) | > 10 | 0.25 (≈ 0.451 µM) | 0.08 | 0.5 (≈ 0.902 µM) | 41.6 | 4 (≈ 7.21 µM) | 64 (≈ 115 µM) | 8 (≈ 14.4 µM) | 0.06 (≈ 0.108 µM) | –
9 | CO/N=C(\C(=O)N[C@@H]1C(=O)N2C(C(=O)[O-])=C(C[n+]3cccc(Cl)c3)CS[C@H]12)c1csc(N)n1 | 4 (≈ 7.86 µM) | 0.015 (≈ 0.0295 µM) | 0.06 (≈ 0.118 µM) | 2 (≈ 3.93 µM) | 1 (≈ 1.96 µM) | 0.06 (≈ 0.118 µM) | < 0.008 | 8 (≈ 15.7 µM) | > 128 | 0.06 (≈ 0.118 µM) | 16 (≈ 31.4 µM) | 1.6 | 0.06 (≈ 0.118 µM) | 0.14 | 0.25 (≈ 0.491 µM) | > 50 | 1 (≈ 1.96 µM) | 8 (≈ 15.7 µM) | 2 (≈ 3.93 µM) | 0.06 (≈ 0.118 µM) | –
10 | CO/N=C(\C(=O)N[C@@H]1C(=O)N2C(C(=O)[O-])=C(C[n+]3cc(C)cc(C)c3)CS[C@H]12)c1csc(N)n1 | 8 (≈ 15.9 µM) | 0.03 (≈ 0.0597 µM) | 0.06 (≈ 0.119 µM) | 4 (≈ 7.96 µM) | 1 (≈ 1.99 µM) | 0.03 (≈ 0.0597 µM) | < 0.008 | 8 (≈ 15.9 µM) | > 128 | 0.06 (≈ 0.119 µM) | 8 (≈ 15.9 µM) | – | 0.125 (≈ 0.249 µM) | – | 0.125 (≈ 0.249 µM) | – | – | – | 2 (≈ 3.98 µM) | – | Hydrolysis rate (Klebsiella pneumoniae [10]): 1.5; Hydrolysis rate (Enterobacter cloacae [11]): 0.1; Hydrolysis rate (Pseudomonas aeruginosa [12]): 0.1; Hydrolysis rate (Staphylococcus aureus [13]): 6.1; Hydrolysis rate (Escherichia coli [14]): 0.5
11 | CO/N=C(\C(=O)N[C@@H]1C(=O)N2C(C(=O)[O-])=C(C[n+]3cccc4cc(O)ccc43)CS[C@H]12)c1csc(N)n1 | 8 (≈ 14.8 µM) | < 0.008 | 0.03 (≈ 0.0555 µM) | 8 (≈ 14.8 µM) | 1 (≈ 1.85 µM) | < 0.008 | < 0.008 | 16 (≈ 29.6 µM) | 128 (≈ 237 µM) | 0.03 (≈ 0.0555 µM) | 4 (≈ 7.4 µM) | 1 | 0.5 (≈ 0.925 µM) | 0.04 | 0.5 (≈ 0.925 µM) | 29 | 1 (≈ 1.85 µM) | 8 (≈ 14.8 µM) | 2 (≈ 3.7 µM) | 0.03 (≈ 0.0555 µM) | –
